Source: ChEMBL document CHEMBL4346701, “Synthesis and biological evaluation of tryptophan-derived rhodanine derivatives as PTP1B inhibitors and anti-bacterial agents” (Eur J Med Chem, 2019)
Converted amounts (≈) assume the structure as drawn.

Legend:
[1] = molecular target: T1, Tyrosine-protein phosphatase non-receptor type 1 (Homo sapiens, UniProt P18031); assay: Inhibition of human recombinant GST-tagged PTP1B expressed in Escherichia coli BL21 (DE3) using pNPP as substrate measured for 2 mins by colorimetric analysis
T1 sequence (P18031 whole entry): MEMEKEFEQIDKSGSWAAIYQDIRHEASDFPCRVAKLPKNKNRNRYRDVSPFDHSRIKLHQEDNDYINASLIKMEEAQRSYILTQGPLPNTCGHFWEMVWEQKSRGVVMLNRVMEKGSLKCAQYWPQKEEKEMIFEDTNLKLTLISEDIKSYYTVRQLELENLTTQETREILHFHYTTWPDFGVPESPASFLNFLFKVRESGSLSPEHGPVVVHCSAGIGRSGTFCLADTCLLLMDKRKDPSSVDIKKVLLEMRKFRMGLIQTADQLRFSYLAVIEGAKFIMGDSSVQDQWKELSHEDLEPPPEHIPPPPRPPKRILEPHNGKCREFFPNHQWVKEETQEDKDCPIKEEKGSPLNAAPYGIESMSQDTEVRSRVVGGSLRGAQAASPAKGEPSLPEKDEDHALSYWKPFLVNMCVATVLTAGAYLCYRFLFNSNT

Staphylococcus aureus [2] = assay: Antibacterial activity against Staphylococcus aureus RN4220 assessed as reduction in bacterial cell growth incubated for 24 hrs by ELISA; type: functional; conditions: RN4220, 24 h
Summary of the method: (§1)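 MICs determined by serial dilution in 96-well microtiter plates. The strain panel included Gram-positive S. aureus strains and multidrug-resistant clinical isolates. Gatifloxacin, moxifloxacin, norfloxacin and oxacillin served as antibacterial positive controls.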

Staphylococcus aureus [3] = assay: Antibacterial activity against Staphylococcus aureus KCTC209 assessed as reduction in bacterial cell growth incubated for 24 hrs by ELISA; type: functional; conditions: KCTC209, 24 h; summary of the method: as §1
Staphylococcus aureus [4] = assay: Antibacterial activity against Staphylococcus aureus KCTC503 assessed as reduction in bacterial cell growth incubated for 24 hrs by ELISA; type: functional; conditions: KCTC503, 24 h; summary of the method: as §1
Streptococcus mutans = assay: Antibacterial activity against Streptococcus mutans KCTC3289 assessed as reduction in bacterial cell growth incubated for 24 hrs by ELISA; type: functional; conditions: KCTC3289, 24 h
Summary of the method: (§2)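 MIC determined by serial dilution in 96-well microtiter plates. Strains used were E. coli 1924 and P. aeruginosa 2742 (Gram-negative), S. mutans 3289 (Gram-positive) and the fungus C. albicans 7535. Gatifloxacin, moxifloxacin, norfloxacin and oxacillin served as antibacterial reference agents, and fluconazole as the antifungal reference.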

Escherichia coli = assay: Antibacterial activity against Escherichia coli 1924 assessed as reduction in bacterial cell growth incubated for 24 hrs by ELISA; type: functional; conditions: Escherichia coli, 1924, 24 h; summary of the method: as §2
Pseudomonas aeruginosa = assay: Antibacterial activity against Pseudomonas aeruginosa 2742 assessed as reduction in bacterial cell growth incubated for 24 hrs by ELISA; type: functional; conditions: Pseudomonas aeruginosa, 2742, 24 h; summary of the method: as §2
Candida albicans = assay: Antifungal activity against Candida albicans 7535 assessed as reduction in bacterial cell growth incubated for 24 hrs by ELISA; type: functional; conditions: Candida albicans, 7535, 24 h; summary of the method: as §2
Staphylococcus aureus [5] = assay: Antibacterial activity against Methicillin-resistant Staphylococcus aureus CCARM 3167 assessed as reduction in bacterial cell growth incubated for 24 hrs by ELISA; type: functional; conditions: CCARM 3167, 24 h; summary of the method: as §1
Staphylococcus aureus [6] = assay: Antibacterial activity against Methicillin-resistant Staphylococcus aureus CCARM 3506 assessed as reduction in bacterial cell growth incubated for 24 hrs by ELISA; type: functional; conditions: CCARM 3506, 24 h; summary of the method: as §1
Staphylococcus aureus [7] = assay: Antibacterial activity against Quinolone-resistant Staphylococcus aureus CCARM 3505 assessed as reduction in bacterial cell growth incubated for 24 hrs by ELISA; type: functional; conditions: CCARM 3505, 24 h; summary of the method: as §1
Staphylococcus aureus [8] = assay: Antibacterial activity against Quinolone-resistant Staphylococcus aureus CCARM 3519 assessed as reduction in bacterial cell growth incubated for 24 hrs by ELISA; type: functional; conditions: CCARM 3519, 24 h; summary of the method: as §1

Row | Compound | IC50 [1] [µM] | MIC (Staphylococcus aureus [2]) [mg/L] | MIC (Staphylococcus aureus [3]) [mg/L] | MIC (Staphylococcus aureus [4]) [mg/L] | MIC (Streptococcus mutans) [mg/L] | MIC (Escherichia coli) [mg/L] | MIC (Pseudomonas aeruginosa) [mg/L] | MIC (Candida albicans) [mg/L] | MIC (Staphylococcus aureus [5]) [mg/L] | MIC (Staphylococcus aureus [6]) [mg/L] | MIC (Staphylococcus aureus [7]) [mg/L] | MIC (Staphylococcus aureus [8]) [mg/L]
1 | O=C(O)C(Cc1c[nH]c2ccccc12)N1C(=O)/C(=C/c2ccc(OCc3ccc(Cl)cc3)cc2)SC1=S (stereo not drawn) | 2.44 | 2 (≈ 3.64 µM) | 4 (≈ 7.29 µM) | 4 (≈ 7.29 µM) | 2 (≈ 3.64 µM) | 4 (≈ 7.29 µM) | > 64 | > 64 | 4 (≈ 7.29 µM) | 4 (≈ 7.29 µM) | 4 (≈ 7.29 µM) | 4 (≈ 7.29 µM)
2 | O=C(O)C(Cc1c[nH]c2ccccc12)N1C(=O)/C(=C/c2ccc3cc(OCc4ccccc4Cl)ccc3c2)SC1=S (stereo not drawn) | 0.8 | 4 (≈ 6.68 µM) |  |  | 2 (≈ 3.34 µM) | 4 (≈ 6.68 µM) | > 64 | > 64 | 2 (≈ 3.34 µM) | 4 (≈ 6.68 µM) | 4 (≈ 6.68 µM) | 4 (≈ 6.68 µM)
3 | COc1ccccc1COc1ccc2cc(/C=C3\SC(=S)N(C(Cc4c[nH]c5ccccc45)C(=O)O)C3=O)ccc2c1 (stereo not drawn) | 1.53 | 8 (≈ 13.5 µM) |  |  | 8 (≈ 13.5 µM) | 16 (≈ 26.9 µM) | > 64 | > 64 | 8 (≈ 13.5 µM) | 8 (≈ 13.5 µM) | 8 (≈ 13.5 µM) | 8 (≈ 13.5 µM)
4 | COc1cc(/C=C2\SC(=S)N(C(Cc3c[nH]c4ccccc34)C(=O)O)C2=O)ccc1OCc1ccc(Cl)cc1 (stereo not drawn) | 4.36 | 2 (≈ 3.45 µM) | 4 (≈ 6.91 µM) | 4 (≈ 6.91 µM) | 4 (≈ 6.91 µM) | 4 (≈ 6.91 µM) | > 64 | > 64 | 4 (≈ 6.91 µM) | 4 (≈ 6.91 µM) | 4 (≈ 6.91 µM) | 4 (≈ 6.91 µM)
5 | O=C(O)C(Cc1c[nH]c2ccccc12)N1C(=O)/C(=C/c2ccc(OCc3ccc(Cl)cc3Cl)cc2)SC1=S (stereo not drawn) | 3.38 | 4 (≈ 6.85 µM) | 4 (≈ 6.85 µM) | 8 (≈ 13.7 µM) | 8 (≈ 13.7 µM) | 8 (≈ 13.7 µM) | > 64 | > 64 | 8 (≈ 13.7 µM) | 8 (≈ 13.7 µM) | 8 (≈ 13.7 µM) | 16 (≈ 27.4 µM)
6 | OC(Cn1cncn1)(Cn1cncn1)c1ccc(F)cc1F [FLUCONAZOLE] |  |  |  |  |  |  |  | 1 (≈ 3.27 µM) |  |  |  | 
7 | O=C(O)C(Cc1c[nH]c2ccccc12)N1C(=O)/C(=C/c2ccc(OCc3ccccc3)cc2)SC1=S (stereo not drawn) | 5.52 | 4 (≈ 7.77 µM) | 8 (≈ 15.5 µM) | 8 (≈ 15.5 µM) | 4 (≈ 7.77 µM) | 8 (≈ 15.5 µM) | > 64 | > 64 | 8 (≈ 15.5 µM) | 8 (≈ 15.5 µM) | 8 (≈ 15.5 µM) | 8 (≈ 15.5 µM)
8 | COc1cc(/C=C2\SC(=S)N(C(Cc3c[nH]c4ccccc34)C(=O)O)C2=O)ccc1OCc1ccc(Br)cc1 (stereo not drawn) | 3.18 | 4 (≈ 6.41 µM) | 4 (≈ 6.41 µM) | 4 (≈ 6.41 µM) | 8 (≈ 12.8 µM) | 8 (≈ 12.8 µM) | > 64 | > 64 | 4 (≈ 6.41 µM) | 4 (≈ 6.41 µM) | 4 (≈ 6.41 µM) | 8 (≈ 12.8 µM)
9 | O=C(O)C(Cc1c[nH]c2ccccc12)N1C(=O)/C(=C/c2ccc3cc(OCc4ccccc4)ccc3c2)SC1=S (stereo not drawn) | 0.82 | 8 (≈ 14.2 µM) |  |  | 8 (≈ 14.2 µM) | 8 (≈ 14.2 µM) | > 64 | > 64 | 8 (≈ 14.2 µM) | 8 (≈ 14.2 µM) | 4 (≈ 7.08 µM) | 8 (≈ 14.2 µM)
10 | COc1ccc(COc2ccc3cc(/C=C4\SC(=S)N(C(Cc5c[nH]c6ccccc56)C(=O)O)C4=O)ccc3c2)cc1 (stereo not drawn) | 1.45 | 8 (≈ 13.5 µM) |  |  | 8 (≈ 13.5 µM) | 16 (≈ 26.9 µM) | > 64 | > 64 | 8 (≈ 13.5 µM) | 8 (≈ 13.5 µM) | 8 (≈ 13.5 µM) | 8 (≈ 13.5 µM)
11 | O=C(O)C(Cc1c[nH]c2ccccc12)N1C(=O)/C(=C/c2cccc(OCc3ccc(Cl)cc3Cl)c2)SC1=S (stereo not drawn) | 1.7 | 4 (≈ 6.85 µM) | 4 (≈ 6.85 µM) | 8 (≈ 13.7 µM) | 4 (≈ 6.85 µM) | 8 (≈ 13.7 µM) | > 64 | > 64 | 8 (≈ 13.7 µM) | 8 (≈ 13.7 µM) | 4 (≈ 6.85 µM) | 4 (≈ 6.85 µM)
